As a reminder, the IC50 is the point on the concentration scale where inhibition reaches its midpoint. A high value points to weaker potency.

The structures appear in SMILES notation.

The target in data set [1] is T1, ATP-dependent translocase ABCB1 (Homo sapiens, UniProt P08183). The data set can be described thus: Modulation of human ABCB1 expressed in mouse L5178Y cells assessed as fluorescence activity ratio at 2 uM pretreated for 10 mins followed by rhodamine 123 addition and measured after 20 mins by flow cytometry (reference value: 1.01). The class given is cell-based. Background: In flow cytometry, cells or beads pass a laser one at a time.
T1 sequence (P08183 whole entry): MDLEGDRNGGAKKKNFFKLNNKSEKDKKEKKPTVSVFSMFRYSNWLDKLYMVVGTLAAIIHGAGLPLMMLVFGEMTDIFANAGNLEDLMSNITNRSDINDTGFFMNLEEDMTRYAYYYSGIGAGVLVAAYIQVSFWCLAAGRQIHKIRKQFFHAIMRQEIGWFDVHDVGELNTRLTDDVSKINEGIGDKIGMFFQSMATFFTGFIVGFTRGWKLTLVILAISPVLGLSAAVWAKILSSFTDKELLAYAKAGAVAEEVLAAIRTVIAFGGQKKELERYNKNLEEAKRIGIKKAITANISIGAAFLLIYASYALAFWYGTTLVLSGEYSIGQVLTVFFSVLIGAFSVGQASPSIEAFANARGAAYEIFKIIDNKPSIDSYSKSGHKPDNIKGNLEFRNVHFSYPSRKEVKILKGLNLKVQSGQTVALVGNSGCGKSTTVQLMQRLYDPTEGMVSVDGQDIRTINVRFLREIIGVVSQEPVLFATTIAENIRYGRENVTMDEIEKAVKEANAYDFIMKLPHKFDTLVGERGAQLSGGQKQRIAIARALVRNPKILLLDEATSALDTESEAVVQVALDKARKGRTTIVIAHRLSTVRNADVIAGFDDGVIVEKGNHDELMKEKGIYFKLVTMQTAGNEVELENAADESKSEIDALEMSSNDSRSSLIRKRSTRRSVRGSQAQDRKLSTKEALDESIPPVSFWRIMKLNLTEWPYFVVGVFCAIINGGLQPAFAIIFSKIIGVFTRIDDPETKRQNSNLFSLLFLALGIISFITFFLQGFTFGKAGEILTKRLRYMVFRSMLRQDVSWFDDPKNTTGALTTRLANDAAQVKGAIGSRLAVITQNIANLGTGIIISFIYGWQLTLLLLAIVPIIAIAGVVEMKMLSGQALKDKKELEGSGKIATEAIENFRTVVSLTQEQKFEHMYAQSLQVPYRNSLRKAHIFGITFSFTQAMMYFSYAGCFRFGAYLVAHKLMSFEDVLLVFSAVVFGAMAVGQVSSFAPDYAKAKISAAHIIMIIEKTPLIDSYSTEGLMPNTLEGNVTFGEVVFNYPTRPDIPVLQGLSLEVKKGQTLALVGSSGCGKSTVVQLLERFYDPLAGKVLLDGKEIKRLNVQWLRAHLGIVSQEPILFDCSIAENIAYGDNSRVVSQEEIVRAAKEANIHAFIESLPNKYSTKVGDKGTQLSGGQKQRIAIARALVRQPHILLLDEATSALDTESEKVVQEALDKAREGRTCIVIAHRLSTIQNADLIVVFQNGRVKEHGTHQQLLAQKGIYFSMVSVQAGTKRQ

Data set [2] deals with L5178Y. The data set can be described thus: Antiproliferative activity against mouse L5178Y cells after 72 hrs by MTT assay. It is filed as cell-based. An outline of the steps:
(§1)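 L5178Y-PAR and ABCB1-transfected L5178Y-MDR cells seeded at 6 × 10^3 per well. Compounds tested in 2-fold serial dilutions for 72 h. MTT in PBS was added for 4 h, then SDS (10% in 0.01 M HCl) overnight at 37 °C. OD read at 550 nm (reference 630 nm), in quadruplicate. IC50 fitted from dose–inhibition curves; mean ± SD.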
For orientation: Tetrazolium dyes change colour on reduction, which living cells bring about.

Another data set deals with COLO 320. The data set can be described thus: Cytotoxicity against human COLO320 cells after 24 hrs by MTT assay. The class given is cell-based. The settings on record: COLO 320, 24 h. The method in brief:
(§2)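 Cells seeded at 1 × 10^4 per well, with adherent lines detached by trypsin-EDTA and allowed 4 h attachment at 37 °C, 5% CO2. Compounds in 2-fold serial dilutions for 24 h. MTT for 4 h, SDS/HCl solubilization overnight, OD 550 nm (ref 630 nm) in quadruplicate. Percent growth inhibition calculated vs cell and medium controls; IC50 from fitted curves.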

The target in data set [3] is T1, ATP-dependent translocase ABCB1. Put plainly: Modulation of ABCB1 (unknown origin) expressed in human COLO320 cells co-expressing LRP assessed as fluorescence activity ratio at 20 uM pretreated for 10 mins followed by rhodamine 123 addition and measured after 20 mins by flow cytometry (reference value: 0.79). The class given is cell-based.
The next data set concerns MRC5. Put plainly: Cytotoxicity against human MRC5 cells after 24 hrs by MTT assay. The settings on record: MRC5, 24 h. The class given is cell-based. The method in brief: as §2
Data set [4] deals with L5178Y. The data set can be described thus: Antiproliferative activity against mouse L5178Y cells harboring human ABCB1 after 72 hrs by MTT assay. The class given is ADME, cell-based. The method in brief: as §1
The test system of another data set is COLO 205. Put plainly: Cytotoxicity against human COLO205 cells after 24 hrs by MTT assay. It is filed as cell-based. The note with it: COLO 205, 24 h. An outline of the steps:
as §2

The target of data set [5] is T1, ATP-dependent translocase ABCB1. The data set can be described thus: Modulation of human ABCB1 expressed in mouse L5178Y cells assessed as fluorescence activity ratio at 20 uM pretreated for 10 mins followed by rhodamine 123 addition and measured after 20 mins by flow cytometry (reference value: 1.01). The class given is cell-based.
Data set [6] has the same target. The data set can be described thus: Modulation of ABCB1 (unknown origin) expressed in human COLO320 cells co-expressing LRP assessed as fluorescence activity ratio at 2 uM pretreated for 10 mins followed by rhodamine 123 addition and measured after 20 mins by flow cytometry (reference value: 0.79). The class given is cell-based.
The test system of a further data set is NIH3T3. Put plainly: Cytotoxicity against mouse NIH/3T3 cells after 24 hrs by MTT assay. The class given is cell-based. The note with it: NIH3T3, 24 h. The method in brief:
as §2

Data set [7] deals with T1, ATP-dependent translocase ABCB1. The data set can be described thus: Modulation of human ABCB1 expressed in mouse L5178Y cells assessed as potentiation of doxorubicin-induced cytotoxicity by measuring combination index at ED50 measured after 48 hrs by MTT assay. The class given is cell-based. An outline of the steps: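 Checkerboard in L5178Y-MDR cells: doxorubicin diluted 14.7–0.1 μM along one axis, modulator diluted from 2-fold its IC50 along the other, at fixed ratios. Cells at 2 × 10^5/mL, 48 h, MTT read-out. Dose–response curves fitted by Chou median-effect equation, keeping only r > 0.90. CI at 50% inhibition given as mean ± SD of three CI values from different drug ratios.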

For data set [8] the target is unchanged. The data set can be described thus: Modulation of human ABCB1 expressed in mouse L5178Y cells assessed as fluorescence activity ratio at 0.2 uM pretreated for 10 mins followed by rhodamine 123 addition and measured after 20 mins by flow cytometry (reference value: 1.01). The class given is cell-based.
For data set [9] the target is unchanged. Put plainly: Modulation of ABCB1 (unknown origin) expressed in human COLO320 cells co-expressing LRP assessed as fluorescence activity ratio at 0.2 uM pretreated for 10 mins followed by rhodamine 123 addition and measured after 20 mins by flow cytometry (reference value: 0.79). It is filed as cell-based.

As for `C=C(CC[C@@H](C)[C@H]1CC[C@@]2(C)C3=C(C(=O)C[C@]12C)[C@@]1(C)CC[C@H](O)[C@@H](C)[C@@H]1CC3=O)C(C)C`, the Ratio in [1] was found to be 6.14; in data set [3] it was 1.84; in [5] it was 30.68; in data set [6], 1.09. Further, the IC50 in the data set with L5178Y [2], with COLO 320, with MRC5, in the data set on L5178Y [4], in the data set with COLO 205 and in the data set on NIH3T3 was greater than 10 µM each time.
In the case of `CC1=C2C=C3CC[C@@H]4C(C)(C)/C(=N/OC(=O)c5ccco5)CC[C@@]4(C)[C@@H]3C[C@H]2OC1=O`, the Ratio in data set [1] worked out at 2.1; in data set [5], 40.69. For the same compound, the IC50 with L5178Y [2] and with L5178Y [4] was greater than 10 µM each time. Moreover, the CI in [7] came out at 0.454.
Regarding `C=C(C)[C@H](O)CC[C@@H](C)[C@H]1CC[C@@]2(C)[C@@H]3CC[C@H]4C(C)(C)[C@@H](O)CC[C@@]45C[C@@]35CC[C@]12C`, the Ratio in data set [1] is reported as 5.91; in [3], 5.91; in [5], 43.58; in data set [6], 0.77. For the same compound, the IC50 with L5178Y [2], with COLO 320, in the data set on MRC5, in the data set on L5178Y [4], in the data set on COLO 205 and in the data set with NIH3T3 was greater than 10 µM in each case.
In the case of `CC1=C2C=C3CC[C@@H]4C(C)(C)/C(=N/OC(=O)c5ccccc5)CC[C@@]4(C)[C@@H]3C[C@H]2OC1=O`, the Ratio in data set [1] is on record as 5.78; in [5], 56.37. Further, the IC50 with L5178Y [2] and in the data set on L5178Y [4] was greater than 10 µM in each case. Further, in data set [7], the CI was 0.152.
With `CC(=O)O/N=C1\CC[C@@]2(C)[C@@H]3C[C@H]4OC(=O)C(C)=C4C=C3CC[C@@H]2C1(C)C`, the Ratio in data set [1] is on record as 3.02; in data set [5], 38.64. Further, the IC50 in the data set with L5178Y [2] and in the data set with L5178Y [4] was greater than 10 µM in each case. For the same compound, the CI in [7] is given as 0.501.
For the compound `CCCC(=O)O/N=C1\CC[C@@]2(C)[C@@H]3C[C@H]4OC(=O)C(C)=C4C=C3CC[C@@H]2C1(C)C`, the Ratio is 1.36 in data set [1] and 10.38 in data set [5]. Further, the IC50 in the data set with L5178Y [2] and in the data set with L5178Y [4] was greater than 10 µM throughout. Moreover, the CI in data set [7] is 0.387.
Take `C[C@H](C/C=C/C(C)(C)O)[C@H]1CC[C@@]2(C)[C@@H]3CC[C@H]4C(C)(C)[C@@H](O)CC[C@@]45C[C@@]35CC[C@]12C`: the Ratio in data set [1] was found to be 10.68; in data set [3], 3.45; in [5], 67.05; in data set [6], 1.26. In addition, the IC50 in the data set on L5178Y [2], with COLO 320, in the data set with MRC5, in the data set on L5178Y [4], in the data set on COLO 205 and in the data set on NIH3T3 was greater than 10 µM each time.
`C=C(CC[C@@H](C)[C@H]1CC[C@@]2(C)C(=O)[C@@]3(CC[C@]12C)[C@@H](O)C[C@H]1[C@H](C)[C@@H](O)CC[C@@]13C)C(C)C`: the Ratio in data set [1] is listed as 54.38; in data set [8], 43.75; in data set [9], 1.68; in data set [3], 8; in data set [5] it was 96.02; in data set [6], 2.27. The half-maximal inhibitory concentration (IC50) in the data set with L5178Y [2], in the data set on COLO 320, in the data set on MRC5, in the data set with L5178Y [4], in the data set with COLO 205 and in the data set on NIH3T3 was greater than 10 µM in each case. In addition, in data set [7], the CI worked out at 0.872.
Turning to `CC1=C2C=C3CC[C@@H]4C(C)(C)/C(=N/O)CC[C@@]4(C)[C@@H]3C[C@H]2OC1=O`, the Ratio in data set [1] worked out at 0.96; in data set [5], 4.88. Besides, the concentration for half-maximal inhibition (IC50) in the data set with L5178Y [2] and in the data set on L5178Y [4] was greater than 10 µM throughout. The CI in data set [7] came out at 0.477.
Turning to `CC1=C2C=C3CC[C@@H]4C(C)(C)C(=O)CC[C@@]4(C)[C@@H]3C[C@H]2OC1=O` [HELIOSCOPINOLIDE E], the Ratio in data set [1] was 1.84; in [3] it was 0.98; in data set [5], 10.23; in data set [6] it was 0.44. Moreover, the IC50 with L5178Y [2], with COLO 320, with MRC5, in the data set on L5178Y [4], in the data set on COLO 205 and in the data set on NIH3T3 was greater than 10 µM throughout. In addition, the CI in data set [7] was 0.367.
As to `CC1=C2C=C3CC[C@@H]4C(C)(C)[C@@H](O)CC[C@@]4(C)[C@@H]3C[C@H]2OC1=O` [HELIOSCOPINOLIDE B], the Ratio worked out at 1.7 in [1], 6.78 in data set [3], 8.18 in data set [5] and 1.73 in data set [6]. For the same compound, the IC50 in the data set on L5178Y [2], in the data set on COLO 320, in the data set on MRC5, in the data set with L5178Y [4], with COLO 205 and with NIH3T3 was greater than 10 µM throughout. The CI in [7] amounted to 0.652.
`CC1=C2C=C3CC[C@@H]4C(C)(C)/C(=N/OC(=O)c5cccs5)CC[C@@]4(C)[C@@H]3C[C@H]2OC1=O`: the figures for the Ratio in data set [1] and in data set [5] were 1.09 and 7.09, respectively. Besides, the IC50 in the data set with L5178Y [2] and in the data set on L5178Y [4] was greater than 10 µM in each case. Moreover, in [7], the CI worked out at 0.324.
On to `CC1(C)CC[C@]2(C(=O)O)CC[C@]3(C)C(=CC[C@@H]4[C@@]5(C)CC[C@H](O)C(C)(C)[C@@H]5CC[C@]43C)[C@@H]2C1` [OLEANOLIC_ACID], for which the Ratio in data set [1] is on record as 1.06; in data set [3] it was 4.71; in data set [5], 1.7; in data set [6], 2.1. In addition, the IC50 in the data set with L5178Y [2], with COLO 320, in the data set on MRC5, with L5178Y [4], in the data set with COLO 205 and in the data set on NIH3T3 was greater than 10 µM each time.
As to `CC[C@H](CC[C@@H](C)[C@H]1CC[C@H]2[C@@H]3CCC4=CC(=O)CC[C@]4(C)[C@H]3CC[C@]12C)C(C)C`, the Ratio is given as 2.51 in data set [1], 1.34 in [3], 22.56 in [5] and 0.97 in data set [6]. Moreover, the IC50 with L5178Y [2], in the data set on COLO 320, in the data set with MRC5, in the data set with L5178Y [4], in the data set with COLO 205 and with NIH3T3 was greater than 10 µM in each case.

Values taken from ChEMBL document CHEMBL4196198, “Terpenoids from Euphorbia pedroi as Multidrug-Resistance Reversers” (J Nat Prod, 2018).
